Assay results from ChEMBL document CHEMBL1139390, “Synthesis and biological studies of different duocarmycin based glycosidic prodrugs for their use in the antibody-directed enzyme prodrug therapy” (J Med Chem, 2009).

Tests used:
[1] = tested on: A549; test: Cytotoxicity against human A549 cells after 24 hrs by HTCFA; assay type: functional, cell-based; conditions: A549, 24 h
Summary of the method: (§1)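 Clonogenic (HTCFA) assay on adherent A549 cells seeded in triplicate at 10^2–10^5 cells per well; after 24 h, medium replaced by serum-free UltraCulture and cells exposed 24 h to 6–8 concentrations from fresh DMSO solutions (final DMSO 1%).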

[2] = tested on: A549; test: Cytotoxicity against human A549 cells after 24 hrs in presence of cleaving enzyme by HTCFA; assay type: functional, cell-based; conditions: A549, 24 h; summary of the method: as §1
[3] = tested on: A549; test: Ratio of IC50 for human A549 cells to IC50 for human A549 cells in presence of cleaving enzyme; assay type: functional
Summary of the method: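 QIC50 is the IC50 of the prodrug alone divided by its IC50 with the cleaving glycosidase present. Both values come from the 24 h exposure A549 clonogenic assay with 9–10 days of outgrowth and methylene blue colony counts.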

[4] = Stability in ultraculture medium after 24 hrs by HPLC-MS; assay type: physicochemical; conditions: read-out: Stability
Summary of the method: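 Compound held in UltraCulture medium at 37 °C for 24 h. The fraction remaining was quantified by HPLC-MS peak area (AUC) on a C12 reversed-phase column.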

SMILES | IC50 [1] [nM] | IC50 [2] [nM] | Ratio IC50 [3] | remaining at 24 h [4] [%]
C[C@H]1[C@@H]2CN(C(=O)c3cc4cc(OCCN(C)C)ccc4[nH]3)C3=CC(=O)c4ccccc4[C@@]312 | 0.75 | – | – | –
C[C@@H](Cl)[C@@H]1CN(C(=O)c2cc3cc(OCCN(C)C)ccc3[nH]2)c2cc(O[C@@H]3O[C@H](CO)[C@H](O)[C@H](O)[C@H]3O)c3ccccc3c21 | 3600 | 0.8 | 4800 | 27
C[C@@H](Cl)[C@@H]1CN(C(=O)c2cc3cc(OCCN(C)C)ccc3[nH]2)c2cc(O)c3ccccc3c21 | 0.75 | – | – | –
